# Source: PubChem (several laboratories)
# The full list was thinned out, with hits kept by preference.
# L major viab: Leishmania major promastigote growth inhibition; Leishmania major promastigotes, resazurin fluorescence viability; inhibition, % at 10 µM; actives 9% (n = 200,000); AID 1063; in the data active means inhibition above about 50%;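 further: promastigotes grown with compound for 44 hours at 28 °C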
# Hsp70 act: transcriptional activators of Hsp70; HeLa Hsp70 promoter luciferase reporter, luminescence; scaled: vehicle 0, proteasome-inhibitor control 100%; activation, % at 10 µM; actives 0.04% (n = 200,000); AID 1203;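 active means activation above the mean across all tested compounds plus 3 SD, cutoff set per campaign, cut at about 5.5% in these data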
# HSF-1 act: increases HSF-1 driven luciferase reporter signal; NIH3T3-HGL HSF-1 luciferase reporter, MG132, 8 h; 100% = twice DMSO control signal; activation, % at 9 µM; actives 1.7% (n = 300,000); AID 504408;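 active means mean replicate activation of at least 50% with a set share of replicates each reaching 50%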
# HSF1 inh: HSF1 inhibition; NIH3T3-HGL HSE-luciferase, MG132-induced, luminescence 8 h; hits give low values; activity change, negative = inhibition, % at 7.5 µM (by protocol); actives 0.77% (n = 300,000); AID 2098;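 active means more than half of replicate wells show activity change below -50%, luminescence cut by over half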;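 further: luciferase reports HSF-1 transcriptional activity via heat shock element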
# T cruzi repl: T. cruzi replication inhibition. T. cruzi beta-gal in NIH3T3, luminescence, 90 h. inhibition, % (concentration not given with the values). actives 1.4% (n = 300,000). AID 1885;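 active means mean inhibition across valid replicates above about 55%, limit read from the data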;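 further: signal also drops with host cell toxicity which is not excluded here; higher percent means less beta-gal luminescence so fewer parasites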
#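 System: Mouse NIH/3T3 fibroblasts infected with β-gal-expressing T. cruzi Tulahuen C4 | Quantity: NIH/3T3 cells, 5,000 per well | Reagent: 5000 reporter trypomastigotes per well | Dosing: Compound pinned at 50 nL/well, DMSO | Schedule: 3 h host attachment, then at least 90 h co-culture | Detection: GalScreen luminescence, 60 min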
# A number is an active result; n = inactive; x = no result given.
SMILES,L major viab,Hsp70 act,HSF-1 act,HSF1 inh,T cruzi repl
CC(/C=C/C=C/c1ccccc1)=N/NC(=O)CNc1ccc(C)cc1,n,n,n,n,n
CC(C)(C)CC(=O)Nc1cc2c3c(c1)CCN3C(=O)CC2,x,x,n,n,n
Cc1cc(NCc2ccco2)n2ncnc2n1,n,n,n,n,n
CC1(C)Cc2c(cnn2-c2cccc(F)c2)C(NC(=O)CN2CCCC2=O)C1 (centres undefined),x,x,n,n,n
COc1ccc(OCC(O)CNC2CCCC2)cc1 (centres undefined),x,x,n,n,n
CC#CC[N+](C)(C)CCCCCCCCCCCC,100,n,89,n,73
CCOC(=O)N1CCc2c(sc3nc4n(c(=O)c23)N=C(c2ccc(OC)cc2)CS4)C1,x,x,n,n,n
CCCC(=O)NC(c1cccs1)c1cc([N+](=O)[O-])c2cccnc2c1O (centres undefined),n,n,n,n,n
CN(C)c1ccccc1C(=O)N1CCCC(C(=O)c2ccc3ccccc3c2)C1 (centres undefined),n,n,n,n,n
Cc1ccc(C)c(NS(=O)(=O)c2cc(C(=O)Nc3ccccc3-c3ccccc3)ccc2C)c1,n,n,n,n,n
COc1ccccc1N1CCN(C(=O)c2ccc3[nH]c4c(c3c2)CC(C)CC4)CC1 (centres undefined),99,n,n,n,57
CC(c1ccccc1)N1CCC(CNC(=S)Nc2cccc(Cl)c2)C1 (centres undefined),95,n,n,n,n
CC(=O)N1/C(=C/c2ccc(N(C)C)cc2)C(=O)c2ccccc21,100.3,n,n,n,n
CCOc1ccc(C2/C(=C(/O)c3ccc4c(c3)CC(C)O4)C(=O)C(=O)N2CCCn2ccnc2)cc1OCC (centres undefined),x,x,n,n,n
COc1cccc(CN2CC(C(=O)NCCCCc3ccccn3)CCC2=O)c1 (centres undefined),x,x,n,n,n
COc1ccc(NC(=O)CCNS(=O)(=O)c2cccc3nonc23)cc1,x,x,n,n,n
COC(=O)C1=C(C)N(c2ccc(C)c(C)c2)/C(=C/c2ccc(O)cc2)C1=O,99,n,n,n,n
CC(=O)c1ccc(N2CCN(C(=O)c3cc(-c4ccncc4)nc4ccc(Cl)cc34)CC2)cc1,x,x,n,n,n
CC1=CC(C)(C)N2C(=O)C3(C(C#N)=C(N)Oc4cc(O)ccc43)c3cccc1c32 (centres undefined),56,n,n,n,n
CC1(C)CC(=O)c2sc(NC(=O)CCS(=O)(=O)c3ccccc3)nc2C1,78,n,n,n,n
CSc1ccccc1C(=O)N1CCN(c2ncccn2)CC1,n,n,n,-70.3,n
CCN(CCCNC(=O)CCCOc1cc(=O)n(C)c2ccccc12)Cc1ccccc1,86.3,n,n,n,55.1
COc1ccc(S(=O)(=O)N2CCN(CC3CC=CCC3)CC2)cc1 (centres undefined),x,x,n,n,n
O=C1S/C(=C\c2ccc(N3CCOCC3)o2)C(=O)N1Cc1c(F)cccc1Cl,n,n,251,n,n
CC(OC(=O)CCN1C(=O)c2cccc([N+](=O)[O-])c2C1=O)C(=O)Nc1cc(Cl)cc(Cl)c1 (centres undefined),54,n,n,n,n
SMILES,L major viab,Hsp70 act,HSF-1 act,HSF1 inh,T cruzi repl
O=C1CC(=C2c3ccccc3-c3ccccc32)C(=O)N1CCCCN1CCN(c2ccccc2)CC1,99,n,n,n,n
COCCNC(=S)N1CCC(C(=O)c2ccc3c(c2)OCCO3)CC1,n,n,n,n,n
OCC1(CCc2ccccc2)CCN(Cc2cc(Cl)ccc2O)CC1,n,n,n,n,n
COc1ccc(-c2ccc(C#N)c(SCC(=O)Nc3sc4c(c3C#N)CCC4)n2)cc1OC,n,n,53.4,n,n
N=c1sccn1CC(=O)Nc1ccc([N+](=O)[O-])cc1Cl,x,x,x,x,n
CCOC(=O)c1c(C2CC2)csc1NC(=O)COC(=O)c1cc(OC)c(OC)cc1[N+](=O)[O-],90.8,n,n,n,n
CCOC(=O)c1c(NC(=O)C(=O)N/N=C/c2ccccc2O)sc2c1CCCCC2,99,n,n,n,n
Oc1c(CN2CCOCC2)cc(COCc2ccccc2)c2cccnc12,100.5,n,n,-78.5,61.7
O=c1c2ccccc2sn1-c1ccc(S(=O)(=O)N2CCCC2)cc1,n,n,n,n,62.6
O=C(O)c1cnn(-c2ccccc2)c1-n1cccc1,n,n,n,n,n
COc1ccccc1NS(=O)(=O)c1cc(NC(=O)c2sccc2C)ccc1N1CCCC1,63.6,n,n,n,n
N#C/C(=C\c1cn(Cc2ccccc2)c2ccccc12)C(=O)NCc1ccco1,51,n,75,n,n
O=C(CCC(=O)OCc1ccc(Br)cc1)Nc1ccccc1,n,n,n,n,n
CN(C)CCCN1C(=O)c2cccc3c(Br)ccc(c23)C1=O,99.6,n,n,n,n
CCOc1ccc(NC(N)=O)cc1OCC,n,n,n,n,n
